Measured values reported in ChEMBL document CHEMBL3739344, “A novel class of negative allosteric modulators of NMDA receptor function” (Bioorg Med Chem Lett, 2015).
Values after ≈ are worked out from the molar mass of the structure shown. Blank lines part the entries; values can stand above or below the compound they belong to.

What was measured:
[1] = target: Glutamate NMDA receptor; Grin1/Grin2a (Rattus norvegicus, UniProt P35439+Q00959); assay: Negative allosteric modulation of rat GluN1a/GluN2A receptor expressed in Xenopus laevis oocytes assessed as suppression of 100 uM glutamate and 30 uM glycine glycine induced-current by voltage clamp recording method; format: cell-based
Outline: (§1)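 Rat GluN1-1a cRNA co-injected with GluN2A, 2B, 2C or 2D cRNA into Xenopus oocytes; expression 1–3 days at 16–19 °C. Two-electrode voltage clamp. Currents evoked by 100 µM glutamate plus 30 µM glycine, alone and then with rising inhibitor concentrations. […] 4–17 oocytes from ≥2 frogs.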

[2] = target: Glutamate NMDA receptor; Grin1/Grin2b (Rattus norvegicus, UniProt P35439+Q00960); assay: Negative allosteric modulation of rat GluN1a/GluN2B receptor expressed in Xenopus laevis oocytes assessed as suppression of 100 uM glutamate and 30 uM glycine induced-current by voltage clamp recording method; format: cell-based; outline: as §1
[3] = target: Glutamate NMDA receptor; Grin1/Grin2c (Rattus norvegicus, UniProt P35439+Q00961); assay: Negative allosteric modulation of rat GluN1a/GluN2C receptor expressed in Xenopus laevis oocytes assessed as suppression of 100 uM glutamate and 30 uM glycine induced-current by voltage clamp recording method; format: cell-based; outline: as §1
[4] = target: Ionotropic glutamate receptor NMDA 1/2D (Rattus norvegicus, UniProt P35439+Q62645); assay: Negative allosteric modulation of rat GluN1a/GluN2D receptor expressed in Xenopus laevis oocytes assessed as suppression of 100 uM glutamate and 30 uM glycine induced-current by voltage clamp recording method; format: cell-based; outline: as §1
[5] = Solubility of compound in TEVC electrophysiological solution at 3.25 to 100 uM by nephelometric method; format: physicochemical
Outline: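 Nephelometry measuring forward light scattering of each compound at 3.25–100 µM in TEVC recording solution. Maximum solubility taken as the intersection point of a linear segmental regression. Mean of n = 2 in quadruplicate.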

[6] = target: Glutamate NMDA receptor; Grin1/Grin2a (Rattus norvegicus) (UniProt P35439+Q00959); assay: Negative allosteric modulation of rat GluN1a/GluN2A receptor expressed in Xenopus laevis oocytes assessed as suppression of 100 uM glutamate and 30 uM glycine induced-current at saturating compound level by voltage clamp recording method; format: cell-based; outline: as §1
[7] = target: T1, Glutamate NMDA receptor; Grin1/Grin2b (Rattus norvegicus) (UniProt P35439+Q00960); assay: Negative allosteric modulation of rat GluN1a/GluN2B receptor expressed in Xenopus laevis oocytes assessed as suppression of 100 uM glutamate and 30 uM glycine induced-current at saturating compound level by voltage clamp recording method; format: cell-based; outline: as §1
[8] = target: Glutamate NMDA receptor; Grin1/Grin2c (Rattus norvegicus) (UniProt P35439+Q00961); assay: Negative allosteric modulation of rat GluN1a/GluN2C receptor expressed in Xenopus laevis oocytes assessed as suppression of 100 uM glutamate and 30 uM glycine induced-current at saturating compound level by voltage clamp recording method; format: cell-based; outline: as §1
[9] = target: Ionotropic glutamate receptor NMDA 1/2D (Rattus norvegicus) (UniProt P35439+Q62645); assay: Negative allosteric modulation of rat GluN1a/GluN2D receptor expressed in Xenopus laevis oocytes assessed as suppression of 100 uM glutamate and 30 uM glycine induced-current at saturating compound level by voltage clamp recording method; format: cell-based; outline: as §1
[10] = target: T1, Glutamate NMDA receptor; Grin1/Grin2b (Rattus norvegicus); assay: Negative allosteric modulation of rat GluN1a/GluN2B receptor expressed in Xenopus laevis oocytes assessed as suppression of 100 uM glutamate and 30 uM glycine induced-current at 30 uM by voltage clamp recording method; format: cell-based

Structure (SMILES): COC(=O)c1c(NC(=O)CC2SC(N)=NC2=O)sc2c1CCC(C)C2 (racemic)
- IC50 [1]: 0.7 µM
- IC50 [2]: 0.6 µM
- IC50 [3]: 0.3 µM
- IC50 [4]: 0.3 µM
- solubility kinetic [5]: 20 µM (≈ 7.63 µg/mL)
- inhibition [6]: 80%
- inhibition [7]: 74%
- inhibition [8]: 95%
- inhibition [9]: 94%

Structure (SMILES): CCOC(=O)c1c(NC(=O)CC2SC(=N)NC2=O)sc2c1CCC(C)(C)C2 (racemic)
- IC50 [1]: 16.1 µM
- IC50 [2]: 9.2 µM
- IC50 [3]: 9.3 µM
- IC50 [4]: 8.8 µM
- solubility kinetic [5]: 37 µM (≈ 15.2 µg/mL)
- inhibition [6]: 72%
- inhibition [7]: 44%
- inhibition [8]: 89%
- inhibition [9]: 90%

Structure (SMILES): CCc1c(C)sc(NC(=O)CC2SC(=N)NC2=O)c1C(=O)OC (racemic)
- IC50 [1]: 26.8 µM
- IC50 [2]: 43.8 µM
- IC50 [3]: 6.7 µM
- IC50 [4]: 9.1 µM
- inhibition [6]: 79%
- inhibition [7]: 77%
- inhibition [8]: 85%
- inhibition [9]: 82%

Structure (SMILES): CCOC(=O)c1cc(C)sc1NC(=O)CC1SC(=N)NC1=O (racemic)
- IC50 [1]: 42.8 µM
- IC50 [2]: 44.9 µM
- IC50 [3]: 11.2 µM
- IC50 [4]: 12.3 µM
- inhibition [6]: 93%
- inhibition [7]: 91%
- inhibition [8]: 98%
- inhibition [9]: 99%

Structure (SMILES): COC(=O)c1c(NC(=O)CC2SC(=N)NC2=O)sc(C)c1C (racemic)
- IC50 [1]: 22.3 µM
- IC50 [2]: 28.2 µM
- IC50 [3]: 9.7 µM
- IC50 [4]: 10.4 µM
- inhibition [6]: 88%
- inhibition [7]: 63%
- inhibition [8]: 88%
- inhibition [9]: 94%

Structure (SMILES): CCOC(=O)c1c(NC(=O)CC2SC(=N)NC2=O)sc(C)c1C (racemic)
- IC50 [1]: 30.2 µM
- IC50 [3]: 8.1 µM
- IC50 [4]: 13 µM
- inhibition [10]: < 25%
- inhibition [6]: 80%
- inhibition [8]: 77%
- inhibition [9]: 81%

Next, values leading:

- IC50 [1]: 3.4 µM
- IC50 [2]: 4.2 µM
- IC50 [3]: 1 µM
- IC50 [4]: 1.1 µM
- solubility kinetic [5]: 57 µM (≈ 20.9 µg/mL)
- inhibition [6]: 81%
- inhibition [7]: 86%
- inhibition [8]: 88%
- inhibition [9]: 86%
Structure (SMILES): COC(=O)c1c(NC(=O)CC2SC(N)=NC2=O)sc2c1CCCC2 (racemic)

- IC50 [1]: 4.8 µM
- IC50 [2]: 9.3 µM
- IC50 [3]: 2.5 µM
- IC50 [4]: 2.6 µM
- inhibition [6]: 98%
- inhibition [7]: 97%
- inhibition [8]: 97%
- inhibition [9]: 98%
Structure (SMILES): CCc1cc(C(=O)OC)c(NC(=O)CC2SC(N)=NC2=O)s1 (racemic)

- IC50 [1]: 5.2 µM
- IC50 [2]: 8 µM
- IC50 [3]: 1.4 µM
- IC50 [4]: 1.5 µM
- solubility kinetic [5]: 35 µM (≈ 14.6 µg/mL)
- inhibition [6]: 84%
- inhibition [7]: 74%
- inhibition [8]: 75%
- inhibition [9]: 65%
Structure (SMILES): CCOC(=O)c1c(NC(=O)CC2SC(=N)NC2=O)sc2c1CCC(F)(F)C2 (racemic)

- IC50 [1]: 3 µM
- IC50 [2]: 5.6 µM
- IC50 [3]: 2.9 µM
- IC50 [4]: 2.1 µM
- inhibition [6]: 74%
- inhibition [7]: 69%
- inhibition [8]: 59%
- inhibition [9]: 41%
Structure (SMILES): CCOC(=O)c1c(NC(=O)CC2SC(=N)NC2=O)sc2c1CCOC2 (racemic)

- IC50 [1]: 3.4 µM
- IC50 [2]: 2.2 µM
- IC50 [3]: 0.9 µM
- IC50 [4]: 1.5 µM
- solubility kinetic [5]: 73 µM (≈ 29.9 µg/mL)
- inhibition [6]: 58%
- inhibition [7]: 59%
- inhibition [8]: 80%
- inhibition [9]: 73%
Structure (SMILES): CCOC(=O)c1c(NC(=O)CC2SC(=N)NC2=O)sc2c1CCC(CC)C2 (racemic)

- IC50 [1]: 6.2 µM
- IC50 [2]: 9.7 µM
- IC50 [3]: 3.7 µM
- IC50 [4]: 2.6 µM
- inhibition [6]: 96%
- inhibition [7]: 96%
- inhibition [8]: 97%
- inhibition [9]: 94%
Structure (SMILES): CCOC(=O)c1cc(CC)sc1NC(=O)CC1SC(=N)NC1=O (racemic)

- IC50 [3]: 2.9 µM
- IC50 [4]: 4.3 µM
- solubility kinetic [5]: 36 µM (≈ 12 µg/mL)
- inhibition [8]: 59%
- inhibition [9]: 63%
Structure (SMILES): N#Cc1c(NC(=O)CC2SC(=N)NC2=O)sc2c1CCCC2 (racemic)

- IC50 [1]: 2.3 µM
- IC50 [2]: 4.2 µM
- IC50 [3]: 1.2 µM
- IC50 [4]: 0.6 µM
- solubility kinetic [5]: 54 µM (≈ 20.6 µg/mL)
- inhibition [6]: 61%
- inhibition [7]: 35%
- inhibition [8]: 53%
- inhibition [9]: 41%
Structure (SMILES): CCOC(=O)c1c(NC(=O)CC2SC(=N)NC2=O)sc2c1CCCC2 (racemic)
